LANA-H2B inh: blocks KSHV LANA binding to histone H2A/H2B; Q9QR71; cell-free LANA-H2A/H2B peptide, fluorescence polarization; inhibition, % (no concentration beside the values); 320,000 compounds, 0.6% hits; in the data active = inhibition mostly above about 10%, no sharp cut-off; inactive = mostly below about 6.7%
Target sequence (Q9QR71 whole entry, looked up): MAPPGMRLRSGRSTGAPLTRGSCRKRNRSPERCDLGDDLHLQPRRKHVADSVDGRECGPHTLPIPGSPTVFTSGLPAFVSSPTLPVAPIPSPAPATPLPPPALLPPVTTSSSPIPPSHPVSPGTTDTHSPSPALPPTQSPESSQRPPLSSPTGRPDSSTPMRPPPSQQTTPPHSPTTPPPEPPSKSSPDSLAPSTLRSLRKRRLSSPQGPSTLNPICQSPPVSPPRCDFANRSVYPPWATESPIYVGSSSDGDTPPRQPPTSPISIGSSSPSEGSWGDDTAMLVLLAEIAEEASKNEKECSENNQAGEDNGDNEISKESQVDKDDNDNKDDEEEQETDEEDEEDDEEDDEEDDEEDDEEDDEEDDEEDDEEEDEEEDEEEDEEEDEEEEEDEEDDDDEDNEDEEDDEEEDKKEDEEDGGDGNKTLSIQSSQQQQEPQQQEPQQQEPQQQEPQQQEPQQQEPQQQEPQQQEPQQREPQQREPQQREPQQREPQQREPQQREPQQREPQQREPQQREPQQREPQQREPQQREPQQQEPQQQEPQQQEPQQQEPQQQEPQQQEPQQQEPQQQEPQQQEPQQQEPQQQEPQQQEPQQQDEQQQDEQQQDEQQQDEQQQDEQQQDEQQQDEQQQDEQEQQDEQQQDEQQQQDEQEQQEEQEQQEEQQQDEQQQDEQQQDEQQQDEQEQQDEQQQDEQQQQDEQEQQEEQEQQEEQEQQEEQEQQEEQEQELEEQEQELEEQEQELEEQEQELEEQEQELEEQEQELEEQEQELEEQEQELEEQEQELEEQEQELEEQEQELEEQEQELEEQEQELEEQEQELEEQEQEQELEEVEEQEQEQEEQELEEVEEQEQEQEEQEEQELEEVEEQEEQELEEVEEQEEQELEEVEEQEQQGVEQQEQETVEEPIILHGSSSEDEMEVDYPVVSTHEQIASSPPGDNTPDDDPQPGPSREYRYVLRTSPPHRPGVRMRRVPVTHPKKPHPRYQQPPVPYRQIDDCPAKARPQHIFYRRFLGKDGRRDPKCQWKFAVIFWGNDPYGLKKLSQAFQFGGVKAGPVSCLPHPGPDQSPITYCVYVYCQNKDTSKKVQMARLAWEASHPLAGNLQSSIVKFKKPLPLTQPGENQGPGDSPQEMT
AI-2 QS mod: Vibrio harveyi AI-2 quorum sensing modulation | Vibrio harveyi JMH597 AI-2 luminescence/OD600 ratio, 9 h; hits give low values; strain lacks LuxN and CqsS sensors; 0 = neutral-control median | activity change, % at 7.5 µM | 300,000 compounds, 0.4% hits; in the data active = activity change below about -75%, passing the limit was not always enough; inconclusive = no clear call, values can overlap the other calls;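 note: luminescence divided by OD600 gain over 9 h not by final OD600 alone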
Bfl-1 A1 inh: inhibitors of the anti-apoptotic protein A1, read as caspase activation; MEF A1-2A-BIM cells, Caspase-Glo 3/7 luminescence, 3 h; percent of clofoctol response, vehicle zero; caspase activation, % (test concentration not listed); 330,000 compounds, 0.066% hits;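 active = over half of replicate activation scores above 10%, or exactly half above 10 with the replicate mean above 10; inconclusive = replicate mean below 10 yet half the replicates above 10; inactive = over half of replicates below 10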
HDAC3 inhib: human HDAC3 inhibition | O15379 | recombinant HDAC3, fluorogenic peptide/trypsin coupled, fluorescence | inhibition, % at 8.3 µM | 320,000 compounds, 0.15% hits; in the data active = inhibition above about 26%, passing the limit was not always enough; inconclusive = no clear call, values can overlap the other calls
ATG4B inh: inhibitors of human ATG4B cysteine protease; ATG4B cleavage of LC3-PLA2, NBD-HPC fluorescence, 1 h; Q9Y4P1; inhibition, % at 8.33 µM; 340,000 compounds, 0.51% hits; in the data active = inhibition above about 40%
HKDC1 inhibitor: HKDC1 (human) hexokinase inhibition; inhibition, % at 20 µM; AID 493160; recombinant HKDC1, G6PDH/diaphorase resazurin coupled fluorescence; 340,000 compounds, 0.16% hits;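 active = inhibition above about 35% when tested at 20 µM, limit read from the data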;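 note: plate controls were DMSO wells with enzyme for no effect and DMSO wells lacking enzyme for full effect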
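Test system: recombinant HKDC1 (HK5) hexokinase enzyme, produced in-house / Doses: 20 µM test compound, 1% DMSO / Timing: 90 min, room temperature / Detection: G6PDH/diaphorase-coupled fluorescence, 1 mM NADP, 100 µM resazurin, 525/613 nm / Control set: DMSO wells with and without enzyme mix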
JMH597 growth: retest: blocks Vibrio harveyi JMH597 growth. shares compounds with AI-2 QS mod. OD600 absorbance, 9 h; lacks LuxN and CqsS sensors. growth inhibition, % at 7.5 µM. 750 compounds, 1% hits;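 active = every replicate shows growth inhibition above 50%; inconclusive = at least half, but not all, replicates pass that cutoff; inactive = fewer than half of replicates pass it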
BB721 lum counter: retest counter-screen: lowers luminescence of constitutive-QS Vibrio harveyi BB721; shares compounds with AI-2 QS mod; 9 h; inhibition, % at 7.5 µM; 750 compounds, 95% hits;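 active = inhibition above about 80% in every replicate, not just on average, limit read from the data; inconclusive = at least half of replicates past the limit, but not all; inactive = fewer than half of replicates past the limit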
BB721 growth: retest Vibrio harveyi BB721 growth inhibition; 750 compounds, 3% hits; AID 2728; shares compounds with AI-2 QS mod; OD600 absorbance, 9 h; growth inhibition, % at 7.5 µM;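 active = every replicate shows growth inhibition above 50%; inconclusive = at least half but not all replicates above 50% inhibition; inactive = under half of replicates above 50% inhibition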
JMH597 AI-2 mod: Vibrio harveyi AI-2 signaling luminescence modulation – JMH597 strain, confirmation; shares compounds with AI-2 QS mod; Vibrio harveyi JMH597 AI-2 quorum sensing luminescence, 9 h; luxN and CqsS knockout, AI-2 only; inhibition, % at 7.5 µM; 750 compounds, 97% hits;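 active = every replicate shows more than 75% inhibition of signal versus neutral control wells; inconclusive = half to three quarters of replicates exceed 75% inhibition; inactive = fewer than half of replicates exceed 75% inhibition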
* hit, by the source's call; ? = inconclusive; · = no result given. Sampled rows, rich in hits. Any-hit rate of the full collection: about 1.8%.

SMILES | LANA-H2B inh | AI-2 QS mod | Bfl-1 A1 inh | HDAC3 inhib | ATG4B inh | HKDC1 inhibitor | JMH597 growth | BB721 lum counter | BB721 growth | JMH597 AI-2 mod
O=c1n(Cc2ccccc2)nc2n1-c1ccccc1SC2 | -1.3 | 22.7 | -0.5 | -1.5 | 38.4 | -1.7 | · | · | · | ·
CN(C)C(=O)C1(c2ccccc2)CCN(S(=O)(=O)c2ccccc2)CC1 | 0.5 | 28.6 | 1.2 | -4.6 | -8.4 | 1.6 | · | · | · | ·
CC1CN(c2ccccn2)C(C)CN1C(=S)Nc1ccccc1 (stereo not given) | · | · | · | · | -5.5 | 3.3 | · | · | · | ·
CC(C)(C)c1ccc(OCC(=O)N2CCN(c3ccccn3)CC2)cc1 | 4.2 | · | 0.4 | 0.3 | -1.8 | 1.1 | · | · | · | ·
COc1ccc(-n2ncc3c2CC(C)(C)CC3NC(=O)C2CCN(C(C)=O)CC2)cc1 (stereo not given) | -1.5 | -6.4 | 0.6 | 2.8 | 0.0 | -1.5 | · | · | · | ·
C[N+]1(C2CCC3CCCC2C3O)CCCCC1 (stereo not given) | 1.3 | 8.8 | 0.0 | -5.6 | 0.5 | 14.1 | · | · | · | ·
O=C(c1ccc(-c2ccc([N+](=O)[O-])cc2)o1)N1CCCCC1 | 3.7 | 15.5 | 0.3 | 11.1 | 9.3 | 3.5 | · | · | · | ·
N/C(=N\OC(=O)CCCOc1ccccc1)c1ccccc1 | -9.9 | -82.6* | 0.1 | 2.0 | -4.1 | -5.7 | 3.4 | 92.0* | 4.8 | 93.4*
CSCCC1NC(=O)N(CC(=O)Nc2c(Cl)cc(Cl)cc2Cl)C1=O (stereo not given) | 4.9 | 21.8 | ? | -3.5 | 8.8 | -1.7 | · | · | · | ·
c1ccc(CSc2nnc(-c3ccco3)o2)cc1 | -4.7 | -86.7* | -0.4 | 5.0 | -4.7 | -2.1 | 15.3 | 94.7* | 0.4 | 95.9*
O=C(O)c1ccc(NCc2ccc(Br)cc2)cc1 | -1.4 | -95.9* | -1.3 | 12.0 | 7.4 | 2.9 | -7.8 | 99.7* | 12.3 | 99.8*
Cc1ncn(-c2ccc(C(=O)Oc3ccccc3)cn2)n1 | -7.0 | -86.6* | 0.1 | -2.2 | 8.0 | -12.2 | 19.1 | 93.3* | 1.1 | 95.8*
O=C(NCc1cccc(C(F)(F)F)c1)c1cc(-c2ccccc2)nn1CC1CC(c2cccnc2)=NO1 (stereo not given) | 3.3 | 20.9 | -0.7 | 2.1 | -2.5 | -4.6 | · | · | · | ·
CO/N=C\CC(=O)Nc1ccc(Oc2ccccc2)cc1 | -5.8 | -79.9* | -0.1 | 4.7 | 4.7 | -7.4 | 12.5 | 84.0* | -3.4 | 90.7*
COc1ccc(CNC(=O)Oc2ccccc2)cc1Cl | 13.4 | -80.4* | 0.1 | -0.2 | 2.2 | 8.0 | 14.4 | 96.5* | 36.2 | 97.4*
Cc1cc(C(=O)NNC(=O)Nc2cccc(C(F)(F)F)c2)no1 | 0.1 | -89.8* | -0.1 | 4.7 | 6.7 | -6.4 | -7.2 | 97.6* | -13.7 | 98.0*
Cc1cc(C)n2nc(C(=O)N/N=C/C=C/c3ccccc3)nc2n1 | -3.3 | 11.0 | 0.0 | 8.5 | 0.5 | -3.8 | · | · | · | ·
COc1ccc(NC2CCCN(C(=O)c3ccc(OC)cc3OC)C2)cc1 (stereo not given) | -1.8 | 16.1 | -0.1 | 10.6 | -2.2 | 2.0 | · | · | · | ·
CN(C)S(=O)(=O)c1ccc(NC(=S)NC(=O)Cc2ccccc2)cc1 | -1.6 | -86.1* | -0.2 | -0.8 | 4.8 | -10.3 | -1.1 | 15.6 | -128.7 | 24.7
CC(C)(C)c1csc(NC(=O)Cn2cnc3ccccc3c2=O)n1 | -2.5 | -95.1* | 1.1 | -7.7 | -4.3 | -6.0 | 8.2 | 97.4* | -2.5 | 97.8*
O=S(=O)(c1ccc2nc(-c3ccccc3)[nH]c2c1)N1CCN(c2cccc(Cl)c2)CC1 | -4.5 | 16.3 | -1.0 | 4.2 | 8.5 | -6.2 | · | · | · | ·
O=C(COc1ncnc2ccccc12)Nc1ccc(Cl)c([N+](=O)[O-])c1 | 2.2 | -96.8* | -0.1 | -0.6 | -11.2 | -4.0 | -20.7 | 99.7* | -10.2 | 99.8*
O=C(COc1ncnc2ccccc12)Nc1cccc([N+](=O)[O-])c1 | 0.4 | -96.2* | -0.7 | -11.9 | -2.0 | -3.8 | -8.9 | 98.4* | -41.5 | 98.9*
CCSc1nnc([C@H](Cc2ccccc2)NC(=O)OC(C)(C)C)o1 | 2.3 | 22.3 | 0.0 | 7.3 | -14.0 | -8.2 | · | · | · | ·
NCCSC1CC(=O)N(c2ccc(Cl)c(Cl)c2)C1=O (stereo not given) | 5.5 | -80.0* | 0.4 | 4.5 | 3.2 | 4.5 | 3.4 | 90.5* | 33.9 | 94.0*
SMILES | LANA-H2B inh | AI-2 QS mod | Bfl-1 A1 inh | HDAC3 inhib | ATG4B inh | HKDC1 inhibitor | JMH597 growth | BB721 lum counter | BB721 growth | JMH597 AI-2 mod
O=C(COC(=O)c1ccc([N+](=O)[O-])o1)NC1CCCc2ccccc21 (stereo not given) | 4.2 | · | -0.5 | 0.6 | -9.8 | 0.9 | · | · | · | ·
C=CC[C@@H](Cc1ccc(F)cc1)C(=O)OC[C@@H]1CCCN1C(=O)[C@H](CC=C)CC(=O)NCCO | -0.1 | · | -0.4 | -5.8 | 8.3 | -6.1 | · | · | · | ·
CN(Cc1ccccc1)C(=O)c1cccc(NC(=O)C2CCCN(C(=O)OC(C)(C)C)C2)c1 (stereo not given) | 1.7 | · | 1.3 | 6.5 | -5.8 | -2.2 | · | · | · | ·
O=C(CN1CCS(=O)(=O)CC1)N/N=C/c1cccc(C(F)(F)F)c1 | 0.1 | 17.4 | -0.5 | -11.4 | 4.0 | -5.8 | · | · | · | ·
Cc1ccc(S(=O)(=O)Nc2cc(C(=O)Nc3cc(C)cc(C)c3)ccc2Cl)cc1 | 1.9 | 31.1 | -0.9 | 1.9 | 1.9 | 2.7 | · | · | · | ·
CN(c1ccccc1)S(=O)(=O)c1cccc(NC(=O)Cn2cnc3ccccc3c2=O)c1 | · | -92.8* | 0.2 | · | -5.8 | -0.5 | 54.8 | 98.5* | 88.1* | 99.0*
Cc1ccc(CSc2nnc(-c3ccco3)o2)cc1 | 1.8 | -81.6* | 1.2 | 7.8 | 2.6 | -3.5 | 34.9 | 96.5* | 5.7 | 97.9*
O=C1CC(SCCO)C(=O)N1c1ccc(Oc2ccccc2)cc1 (stereo not given) | -9.0 | -83.0* | 1.3 | -3.1 | -0.5 | -3.5 | 5.5 | 90.9* | 13.3 | 91.8*
O=C(COC(=O)C1CC1)Nc1ccc(Oc2ccccc2)cc1 | 1.4 | -81.6* | 0.9 | 5.1 | 3.1 | -4.8 | 17.1 | 89.2* | -1.5 | 93.9*
COc1ccc(NC(=S)Nc2cccc([N+](=O)[O-])c2)cc1 | -2.9 | 3.5 | -0.9 | 5.9 | 9.8 | 7.4 | · | · | · | ·
Cc1ccc2c(c1)N(C(=O)CCC(=O)NC1CCCCCC1)CC(C)O2 (stereo not given) | 3.0 | 13.2 | -1.1 | · | 5.7 | 5.0 | · | · | · | ·
COc1cc(NC(=O)c2ccc(Br)cc2)c(OC)cc1NC(=O)c1ccccc1 | -2.5 | 13.8 | 0.8 | 4.5 | -0.3 | -4.7 | · | · | · | ·
Cc1ccc(/C=N/NC(=O)CNC(=O)c2cccs2)cc1 | 0.0 | -90.3* | -0.1 | -5.6 | -6.9 | -0.2 | 2.4 | 96.8* | 11.5 | 97.2*
CC1CCCCC1NC(=O)Cn1cnc2sccc2c1=O (stereo not given) | · | · | · | · | 7.2 | -7.8 | · | · | · | ·

Source: PubChem BioAssay
